# From publication PMC11756393 (Scientific Reports, 2025)
# How the values were obtained:
# [1] = tested on: macrophages (human monocytes THP-1 differentiated); experiment: MTT cytotoxicity assay on macrophages; assay type: cell-based; conditions: SI as a marker of toxicity
# In short: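 THP-1 monocytes were differentiated to macrophages and grown at 37 °C, 5% CO2 in RPMI 1640 with 10% FBS. Test compound added in triplicate; untreated wells and medium with 1% DMSO served as controls. After 72 h, MTT was added for 4 h, formazan dissolved in DMSO and absorbance read at 490 nm. CC50 by probit analysis, mean ± SD; SI = CC50/amastigote IC50.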
# L. tropica promastigotes = experiment: MTT assay on promastigotes; assay type: cell-based, Leishmania tropica; conditions: for Combined effect with meglumine antimonate on promastigotes (in words): combination with MA, compared with MA monotherapy; for Inhibitory activity on promastigotes (in words): compound alone, compared with meglumine antimonate
# In short: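 L. tropica promastigotes grown at 24 °C in RPMI 1640 with 10% FBS, seeded at 5 × 10^5 cells/ml and left overnight. Test compound then added in triplicate for 72 h. MTT for 4 h, formazan dissolved in DMSO, absorbance read at 490 nm. IC50 from nonlinear regression against untreated control. Meglumine antimonate combinations scored by combination index and isobologram additivity line.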
Structure (SMILES),Safety for mammalian macrophages judged by SI (in words) [1],Combined effect with meglumine antimonate on promastigotes (in words) (L. tropica promastigotes),Inhibitory activity on promastigotes (in words) (L. tropica promastigotes)
"COc1ccc(C2Oc3ccccc3C=C2[N+](=O)[O-])cc1 (stereo not drawn) [Compound 4d, 2-(4-methoxyphenyl)-3-nitro-2H-chromene]",highly safe,,
"O=[N+]([O-])C1=Cc2ccccc2OC1c1cccc(OCc2ccc(Cl)cc2)c1 (stereo not drawn) [Compound 4n, 2-(3-((4-chlorobenzyl)oxy)phenyl)-3-nitro-2H-chromene]",highly safe,most pronounced synergistic effects,comparable to meglumine antimonate
"O=[N+]([O-])C1=Cc2ccccc2OC1c1cccc(OCc2ccc([N+](=O)[O-])cc2)c1 (stereo not drawn) [Compound 4o, 3-nitro-2-(3-((4-nitrobenzyl)oxy)phenyl)-2H-chromene]",highly safe,most pronounced synergistic effects,comparable to meglumine antimonate
"Cc1ccc(COc2cccc(C3Oc4ccccc4C=C3[N+](=O)[O-])c2)cc1 (stereo not drawn) [Compound 4k, 2-(3-((4-methylbenzyl)oxy)phenyl)-3-nitro-2H-chromene]",,most pronounced synergistic effects,comparable to meglumine antimonate
